Results: ChEMBL document CHEMBL1142097, “EthA, a common activator of thiocarbamide-containing drugs acting on different mycobacterial targets” (Antimicrob Agents Chemother, 2007)
≈ marks a conversion by molar mass, not a printed value.

What was measured:
[1] = test system: Mycobacterium tuberculosis variant bovis BCG; assay: Antimycobacterial activity against Mycobacterium bovis BCG Pasteur with pMV261 vector; type: functional
Method in brief: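 Agar MIC on Middlebrook 7H9 or 7H11 with OADC (ADC substituted for isoxyl-type drugs) plus graded drug levels; serial 10-fold dilutions of actively growing culture plated, incubated 37°C for 10–14 days; MIC = lowest concentration blocking 99% of growth. Recombinant Pasteur strains selected with 25 μg/ml kanamycin; ethR::hyg mutant carries a hygromycin-marked transposon in ethR.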

[2] = Drug metabolizing activity of Mycobacterium bovis BCG recombinant ethA expressed in Escherichia coli; type: ADME; settings: mycobacterium tuberculosis variant bovis bcg
Method in brief: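 N-terminal His6-tagged EthA expressed in E. coli (1 mM IPTG, 22°C, 24 h), Ni2+ affinity-purified with bound FAD. Drug incubated at 37°C for 1 h in 50 mM Tris-HCl pH 7.4, 100 mM KCl, 200 μg/ml BSA, 4 mM NADPH, 8 μg EthA.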

Compound | MIC [1] [µg/mL] | Activity [2] [µmol/min/mg]
COc1ccc(/C(C)=N/NC(N)=S)cc1 | 0.25 (≈ 1.12 µM) | –
CC(C)CCSc1ccc(NC(=S)Nc2ccc(SCCC(C)C)cc2)cc1 | 40 (≈ 92.4 µM) | 7.37
CC(=O)Nc1ccc(/C=N/NC(N)=S)cc1 [AMITHIOZONE] | 0.5 (≈ 2.12 µM) | –
CCc1cc(C(N)=S)ccn1 [ETHIONAMIDE] | 2 (≈ 12 µM) | –
NC(=S)N/N=C/c1cccnc1 [NICOTHIAZONE] | 10 (≈ 55.5 µM) | –
CC(C)CCOc1ccc(NC(=S)Nc2ccc(OCCC(C)C)cc2)cc1 [TIOCARLIDE] | 0.25 (≈ 0.624 µM) | 7.56
